# Key:
# [1] = Antioxidant activity assessed as trolox equivalents ratio of AAPH radical scavenging activity after 30 mins by ORAC-fluorescein assay; format: functional
# How it was run: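 Compounds dissolved in PBS immediately before use, pH 7.4; fluorescein quenching initiated by AAPH, fluorescence (excitation 485 nm) read at 37 °C every 5 min up to 30 min. Net area under fluorescein decay curve (blank minus sample) converted to Trolox equivalents via 10–50 µM Trolox calibration; three replicates.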
# [2] = tested on: Radical scavenging activity; assay: Antioxidant activity assessed as DPPH free radical scavenging activity by UV-Vis spectrophotometry; format: functional
# How it was run: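 DPPH methanolic solution (1.5 mL) mixed with 0.750 mL compound solution at 1, 0.5, 0.25, 0.125 and 0.0625 mg/mL; absorbance decrease read at 517 nm and % remaining DPPH radical calculated. IC50 (concentration halving initial DPPH) derived by regression across concentrations, expressed as nmol/mL.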
IC50 [2],SMILES,Ratio [1]
68 µM,CSCC[C@H](NC(=O)Cc1ccc(O)c(O)c1)C(=O)NCCc1ccc(O)c(O)c1,1.24
22 µM,COC(=O)[C@H](CS)NC(=O)/C=C/c1ccc(O)c(O)c1,1.4
32 µM,O=C(/C=C/c1ccc(O)c(O)c1)N[C@@H](Cc1ccc(O)cc1)C(=O)NCCc1ccc(O)c(O)c1,2.79
143 µM,COC(=O)[C@H](CS)NC(=O)c1cc(OC)c(O)c(OC)c1,
185 µM,COC(=O)[C@H](CS)NC(=O)/C=C/c1cccc(O)c1,
44 µM,COC(=O)[C@H](Cc1ccc(O)cc1)NC(=O)Cc1ccc(O)c(O)c1,4.8
123 µM,COC(=O)[C@@H](N)CS.Cl,0.3
30 µM,COC(=O)[C@H](Cc1ccc(O)cc1)NC(=O)/C=C/c1ccc(O)c(O)c1,3.4
26 µM,"O=C(O)Cc1ccc(O)c(O)c1 [3,4-DIHYDROXYPHENYLACETIC ACID]",4.2
148 µM,COC(=O)[C@H](CS)NC(=O)/C=C/c1ccc(O)cc1,
29 µM,COC(=O)[C@H](CS)NC(=O)Cc1ccc(O)c(O)c1,3
> 1280 µM,COC(=O)[C@@H](N)Cc1ccc(O)cc1.Cl,3.9
55 µM,Cc1c(C)c2c(c(C)c1O)CCC(C)(C(=O)O)O2 (racemic) [TROLOX],
82 µM,COC(=O)[C@H](CS)NC(=O)Cc1ccc(O)c(OC)c1,2.4
32 µM,O=C(Cc1ccc(O)c(O)c1)N[C@@H](Cc1ccc(O)cc1)C(=O)NCCc1ccc(O)c(O)c1,3.82
26 µM,O=C(/C=C/c1ccc(O)c(O)c1)N[C@@H](CS)C(=O)NCCc1ccc(O)c(O)c1,0.855
> 1250 µM,COC(=O)[C@@H](N)CCSC.Cl [METHIONINE METHYL ESTER HYDROCHLORIDE],0.8
150 µM,COC(=O)[C@H](CS)NC(=O)/C=C/c1ccccc1O,
41 µM,O=C(O)/C=C/c1ccc(O)c(O)c1 [CAFFEIC ACID],2.7
23 µM,CSCC[C@H](NC(=O)/C=C/c1ccc(O)c(O)c1)C(=O)NCCc1ccc(O)c(O)c1,3.38
25 µM,COC(=O)[C@H](CCSC)NC(=O)/C=C/c1ccc(O)c(O)c1,2.3
20 µM,O=C(Cc1ccc(O)c(O)c1)N[C@@H](CS)C(=O)NCCc1ccc(O)c(O)c1,1.77
76 µM,COC(=O)[C@H](CS)NC(=O)/C=C/c1cc(OC)c(O)c(OC)c1,1.3
84 µM,COC(=O)[C@H](CS)NC(=O)/C=C/c1ccc(O)c(OC)c1,1.4
48 µM,COC(=O)[C@H](CCSC)NC(=O)Cc1ccc(O)c(O)c1,3.6

# From ChEMBL document CHEMBL1949533, “Novel molecular combination deriving from natural aminoacids and polyphenols: Design, synthesis and free-radical scavenging activities” (Eur J Med Chem, 2012)
